# Screening data as filed in PubChem.
# An excerpt weighted towards active compounds, which were near 2.5% of everything screened.
# Arr AP2 block = blocks beta-arrestin peptide binding to AP2 adaptin | FITC-arrestin peptide / GST-AP2 beads, flow cytometry; AP2 beta2 appendage carries R879A mutation | inhibition, % at 10 µM | 340,000 tested, 0.31% active | AID 504490;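 active = inhibition above a set limit, near 3 SD of compounds lacking own fluorescence, cut at about 54% in these data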;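 note: plate controls were DMSO wells for no effect and 5 µM unlabelled arrestin peptide for full effect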
#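 Material – GST-tagged AP2 beta2-adaptin appendage (R879A) on 4 µm glutathione beads · Probe or stimulus – fluorescein-tagged arrestin peptide at 50 nM final · Timing – 12 min plus 1 h, RT · Detection – bead flow cytometry, FITC channel · Read-out basis – inhibition as reduced fluorescein signal on beads, percent · Medium – PBS plus Tween 20 (0.05%) and BSA (0.1%)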
# UHRF1 MBD2 ctr = blocks human UHRF1 binding to methylated DNA. Q96T88. UHRF1 binding to methylated oligo, TR-FRET. inhibition, % at 4.4 µM. 370,000 tested, 0.75% active. AID 687016; in the data active = inhibition above about 21%;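 note: UHRF1 SRA domain binding a hemimethylated CpG hairpin DNA probe; 0% = median of test compound wells and 100% = reference inhibitor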
# ABHD5-PLIN5 inh = inhibitors of human ABHD5-perilipin-5 interaction | 360,000 tested, 0.78% active | Split G. princeps luciferase complementation, luminescence, 4 h | inhibition, % at 4 µM | Q00G26+Q8WTS1;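 active = inhibition above the mean inhibition across every tested compound plus 3 SD, cut at about 22% in these data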;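 note: 0% = DMSO only wells and the 100% control is not disclosed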
# Target sequence (Q00G26 whole entry, looked up): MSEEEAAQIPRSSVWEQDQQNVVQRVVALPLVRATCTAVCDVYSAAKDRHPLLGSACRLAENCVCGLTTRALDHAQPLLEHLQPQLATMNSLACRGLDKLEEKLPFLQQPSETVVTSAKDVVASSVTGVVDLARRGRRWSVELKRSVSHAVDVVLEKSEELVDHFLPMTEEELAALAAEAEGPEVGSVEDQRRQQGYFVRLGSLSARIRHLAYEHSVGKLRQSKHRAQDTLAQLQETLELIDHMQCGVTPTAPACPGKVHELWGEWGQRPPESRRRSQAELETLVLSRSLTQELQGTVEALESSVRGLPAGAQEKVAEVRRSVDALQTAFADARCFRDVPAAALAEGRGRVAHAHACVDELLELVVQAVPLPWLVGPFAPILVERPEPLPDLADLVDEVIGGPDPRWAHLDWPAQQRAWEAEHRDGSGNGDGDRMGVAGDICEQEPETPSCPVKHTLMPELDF
# Target sequence (Q8WTS1 whole entry, looked up): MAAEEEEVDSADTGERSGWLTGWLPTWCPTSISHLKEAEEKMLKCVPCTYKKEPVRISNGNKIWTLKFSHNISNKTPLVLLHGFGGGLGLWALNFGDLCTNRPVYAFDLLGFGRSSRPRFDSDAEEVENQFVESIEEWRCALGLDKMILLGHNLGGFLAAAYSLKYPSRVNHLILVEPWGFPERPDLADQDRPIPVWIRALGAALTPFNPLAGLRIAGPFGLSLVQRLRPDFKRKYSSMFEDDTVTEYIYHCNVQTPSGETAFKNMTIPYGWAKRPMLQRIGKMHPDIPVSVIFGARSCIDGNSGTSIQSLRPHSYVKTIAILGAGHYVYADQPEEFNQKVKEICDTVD
# B2AR ag = activates human beta-2 adrenergic receptor causing internalization; P07550; AID 504454; 340,000 tested, 0.43% active; Am2.2-beta2AR cells, FAP receptor internalization, flow cytometry; response, % (test concentration not listed);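 active = response above a set limit, near 3 SD of response in nonfluorescent compounds, cut at about 42% in these data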
# MBD2 DNA inh = MBD2-methylated oligo binding inhibition. Q9UBB5. TR-FRET, MBD2 binding to methylated oligonucleotide. inhibition, % at 4.4 µM. 370,000 tested, 0.31% active. AID 686964; in the data active = inhibition above about 13%
# Rin1-Abl PPI inh = inhibitors of human Rin1-Abl protein interaction; P00519+Q13671; TR-FRET Rin1/Abl binding, biochemical; 360,000 tested, 0.4% active; inhibition, % at 7.35 µM; in the data active = inhibition above about 5%, passing the limit was not always enough
# Active calls of the source: *; / = no result given.
SMILES,Arr AP2 block,UHRF1 MBD2 ctr,ABHD5-PLIN5 inh,B2AR ag,MBD2 DNA inh,Rin1-Abl PPI inh
Cc1ccc(Cc2c(-c3ccc(C)cc3)nc3ccc(Br)cn23)cc1,/,22*,-10,/,0,-16
COc1ccccc1-c1cnc(C(O)c2ccccc2)[nH]1 (centres undefined),/,-2,-1,/,-1,-1
CN(CCOC(=O)c1occ2ccccc12)C1CN(Cc2cn(Cc3ccccc3Cl)nn2)S(=O)(=O)C1 (centres undefined),/,4,/,/,3,/
CS(=O)(=O)c1ncc(Cl)c(C(=O)Nc2ccc3ccccc3c2)n1,-8,1,77*,48*,2,4
c1cnc(N2CCN(c3nc4ccccc4n4cnnc34)CC2)nc1,-3,1,4,-11,3,-1
CCC(C)[C@@H](NC(=O)OC(C)(C)C)c1nnc(S(=O)(=O)Cc2cccc(C)c2)o1 (some centres undefined),1,-2,73*,33,1,0
Cc1c(Cl)cccc1NC(CC(=O)c1ccccc1)C(=O)OCC(=O)c1cccs1 (centres undefined),0,5,14,0,7,1
COC(=O)[C@]12C[C@H](CC(=O)NCc3cccc(C(F)(F)F)c3)C(=O)N(CCC3=CCCCC3)C1=C[C@H](C1CCCC1)O[C@@H]2C,/,-1,/,/,-3,/
C/C=C/C(=O)N1CCC(C(=O)NCC2COc3ccccc3O2)CC1 (centres undefined),/,14,/,/,-3,/
CS(=O)(=O)N[C@@H]1C[C@@H]2O[C@H](CO)CC[C@@H]2O[C@@H]1CCc1ccc(-c2ccccc2F)cc1,/,0,/,/,-1,/
CCOC(=O)c1cc2c(=O)n3cccc(C)c3nc2n(Cc2ccco2)c1=NC(=O)c1ccccc1,11,-1,22*,16,9,-3
CCOc1ccccc1NC(=O)C1C2CCC3C(CCC21)C3(Cl)Cl (centres undefined),13,26*,-11,3,8,1
Cn1cnc2nc(Cl)nc(Cl)c21,-12,3,-1,62*,-2,0
COC(=O)C1=C[C@@H]([C@@H](C)[C@H](OC)c2ccccc2Br)[C@@H]2OCCC[C@H]12,/,0,/,/,1,/
O=c1oc2c(CN3CCCCC3)c(O)ccc2cc1-c1nc2ccccc2[nH]1,9,-5,3,-4,-5,-7
CCc1ccccc1NS(=O)(=O)c1c(C(=O)N2CCCCCC2)c(C)n(C)c1C,22,21*,5,-2,2,-4
CCOc1ccccc1NC(=O)COC(=O)C1CC1,6,23*,5,-1,11,1
O=C(CCN1C(=O)[C@@H]2Cc3ccccc3CN2C1=O)N[C@H](Cc1ccccc1)C(=O)O,24,-3,1,-6,-7,0
Cc1cc(C)c2nc3sc(C(=O)N4CCOCC4)c(N)c3cc2c1,2,37*,-9,34,-6,-10
CC1CC(=O)N(CC(=O)NCc2ccccc2)c2ccccc2S1(=O)=O (centres undefined),17,3,3,9,1,-3
Cc1cc(NC(=O)C2CCCCC2)ncc1NC(=O)c1ccccn1,-6,-1,-5,-4,-1,2
O=C(OCc1cn(Cc2c(F)cccc2F)nn1)N1CCCC1,/,-1,/,/,3,/
CCOC(=O)N1CCN(c2ccccc2OC)CC1,51,2,5,0,2,0
C=C(C)/C=C1/C(Cc2ccccc2)N(CC2CC2)C(=N)N1C(=O)OCc1ccccc1 (centres undefined),/,-2,/,/,5,/
O=c1cc(CN2CCOCC2)c2cc(Cl)c(O)cc2o1,-3,40*,-3,1,12,0
O=C(NCCc1ccccc1Cl)C1CCC(=O)N(Cc2ccc(Cl)cc2)C1 (centres undefined),50,1,0,-4,-3,-1
